# Results: ChEMBL document CHEMBL4376814, “Novel cyclin-dependent kinase 9 (CDK9) inhibitor with suppression of cancer stemness activity against non-small-cell lung cancer” (Eur J Med Chem, 2019)
# Calls of active or inactive are those of the source. The rule behind the calls is not given here.
# Tests used:
# [1] = target: CDK9/cyclin T1 (Homo sapiens) (UniProt O60563+P50750); assay: Inhibition of recombinant full-length human CDK9/cyclinT1 at 1 uM using KTFCGTPEYLAPEVRREPRILSEEEQEMFRDFDYIADWC peptide as substrate measured after 40 mins in presence of [gamma33P]ATP by scintillation counting method relative to control; type: protein-complex assay
# How it was run: (§1)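 Percent inhibition of kinase activity at a single compound concentration, measured by the outsourced Eurofins KinaseProfiler panel. Values are the mean of two independent experiments.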
# A549 [2] = assay: Inhibition of colony formation in human A549 cells after 12 days by crystal violet staining based assay; type: functional, cell-based
# How it was run: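 Cells exposed to compound, then washed, trypsinized and reseeded at 300 cells per well in 6-well plates. Colonies grew 10-14 days (legend: 12 days), were fixed in methanol 30 min, stained overnight with 0.5% crystal violet and imaged.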
# A549 [3] = assay: Induction of apoptosis in human A549 cells assessed as necrotic cells at 0.5 uM after 48 hrs by AnnexinV-FITC/PI staining-based flow cytometric analysis (reference value: 0.664%); type: functional
# NCI-H1299 [4] = assay: Induction of apoptosis in human H1299 cells assessed as necrotic cells at 0.5 uM after 48 hrs by AnnexinV-FITC/PI staining-based flow cytometric analysis (reference value: 0.9%); type: functional
# A549 [5] = assay: Induction of apoptosis in human A549 cells assessed as increase in Bim protein expression at 0.25 to 1 uM after 24 hrs by Western blot analysis; type: functional, cell-based
# How it was run: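 A549 or H1299 cells exposed to the indicated concentrations for 24 h. Protein extracts then immunoblotted for apoptosis-pathway proteins (Bcl2, Bim, cleaved caspase 3).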
# A549 [6] = assay: Downregulation of SOX2 in human A549 cells at 0.25 to 1 uM by Western blot analysis; type: functional, cell-based
# NCI-H1299 [7] = assay: Antitumour activity against human H1299 cells xenografted in Balb/c mouse assessed as reduction in Oct4 level at 20 to 80 mg/kg, po administered for 3 weeks by […] based light microscopic analysis; type: functional, organism-based
# How it was run: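 Tumours came from the H1299 oral-dosing xenograft run for 3 weeks. Formalin-fixed, paraffin-embedded 5-µm sections were deparaffinized and rehydrated. Primary antibodies (CDK9, cyclin T1, p-Rb Ser780, RNAPII CTD Ser5, Oct4) used at 1:100 overnight at 4 °C. Biotinylated secondary for 1 h at room temperature, then ABC-peroxidase/DAB, hematoxylin counterstain and light microscopy.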
# [8] = tested on: Hepatocyte growth factor receptor (Homo sapiens), P08581 [D1228H]; assay: Inhibition of recombinant human MET A1209G/V1290L/D1246H mutant (974 to end residues) at 1 uM using KKKGQEEEYVFIE as substrate measured after 40 mins in presence of [gamma33P]ATP by scintillation counting method relative to control
# [9] = target: CDK3/Cyclin E (Homo sapiens) (UniProt P24864+Q00526); assay: Inhibition of recombinant full-length human CDK3/cyclinE at 1 uM using Histone H1 as substrate measured after 40 mins in presence of [gamma33P]ATP by scintillation counting method relative to control; type: protein-complex assay
# Chain of CDK3/Cyclin E (Homo sapiens) (P24864 whole entry, looked up): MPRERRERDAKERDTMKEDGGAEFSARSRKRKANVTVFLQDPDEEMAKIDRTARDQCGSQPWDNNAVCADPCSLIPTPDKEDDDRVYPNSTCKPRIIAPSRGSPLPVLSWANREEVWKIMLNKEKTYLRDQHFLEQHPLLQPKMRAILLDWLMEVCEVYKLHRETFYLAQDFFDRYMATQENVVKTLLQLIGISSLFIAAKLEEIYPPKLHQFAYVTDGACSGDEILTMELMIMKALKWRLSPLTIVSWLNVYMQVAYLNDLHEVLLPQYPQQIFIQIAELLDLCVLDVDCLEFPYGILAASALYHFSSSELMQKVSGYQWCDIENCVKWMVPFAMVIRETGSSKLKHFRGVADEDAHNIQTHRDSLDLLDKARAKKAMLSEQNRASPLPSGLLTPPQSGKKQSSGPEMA
# Chain of CDK3/Cyclin E (Homo sapiens) (Q00526 whole entry, looked up): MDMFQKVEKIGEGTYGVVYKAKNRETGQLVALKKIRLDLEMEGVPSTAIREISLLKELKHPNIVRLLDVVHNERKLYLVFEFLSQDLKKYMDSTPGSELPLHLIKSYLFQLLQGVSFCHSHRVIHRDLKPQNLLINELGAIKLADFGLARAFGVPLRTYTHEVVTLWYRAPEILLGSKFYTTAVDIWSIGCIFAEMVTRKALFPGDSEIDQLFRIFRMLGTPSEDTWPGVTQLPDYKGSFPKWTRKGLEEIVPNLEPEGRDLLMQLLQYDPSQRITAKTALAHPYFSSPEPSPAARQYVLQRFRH
# [10] = target: Serine/threonine-protein kinase Chk1 (Homo sapiens) (UniProt O14757); assay: Inhibition of full length recombinant human CHK1 at 1 uM using KKKVSRSGLYRSPSMPENLNRPR as substrate measured after 40 mins in presence of [gamma33P]ATP by scintillation counting method relative to control
# [11] = target: Serine/threonine-protein kinase Nek11 (Homo sapiens) (UniProt Q8NG66); assay: Inhibition of recombinant full-length human NEK11 at 1 uM using myelin basic protein as substrate measured after 40 mins in presence of [gamma33P]ATP by scintillation counting method relative to control
# Chain of Serine/threonine-protein kinase Nek11 (Homo sapiens) (Q8NG66 whole entry): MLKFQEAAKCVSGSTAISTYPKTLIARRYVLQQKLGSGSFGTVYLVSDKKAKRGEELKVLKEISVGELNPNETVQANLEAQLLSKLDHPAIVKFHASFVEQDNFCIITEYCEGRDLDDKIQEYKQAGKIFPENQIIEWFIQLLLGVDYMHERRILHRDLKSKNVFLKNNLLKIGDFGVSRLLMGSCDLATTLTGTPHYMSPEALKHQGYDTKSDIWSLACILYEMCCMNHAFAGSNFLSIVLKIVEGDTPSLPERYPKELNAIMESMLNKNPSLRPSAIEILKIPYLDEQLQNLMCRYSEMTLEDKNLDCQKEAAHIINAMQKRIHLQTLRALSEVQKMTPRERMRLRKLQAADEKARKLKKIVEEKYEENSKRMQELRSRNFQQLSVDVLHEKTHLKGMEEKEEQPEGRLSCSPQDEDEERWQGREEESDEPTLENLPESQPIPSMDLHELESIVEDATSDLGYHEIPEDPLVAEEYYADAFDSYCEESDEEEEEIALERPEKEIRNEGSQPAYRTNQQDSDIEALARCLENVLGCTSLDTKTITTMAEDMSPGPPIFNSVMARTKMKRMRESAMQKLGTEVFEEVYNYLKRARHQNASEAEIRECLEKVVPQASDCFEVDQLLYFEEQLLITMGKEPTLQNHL
# [12] = tested on: Platelet-derived growth factor receptor alpha (Homo sapiens), P16234 [D842V]; assay: Inhibition of recombinant human PDGFRalpha (550 to end residues) D842V mutant at 1 uM using GGMEDIYFEFMGGKKK as substrate measured after 40 mins in presence of [gamma33P]ATP by scintillation counting method relative to control
# Chain of Platelet-derived growth factor receptor alpha (Homo sapiens), P16234 [D842V] (P16234 whole entry D842V, the tested form may be a part): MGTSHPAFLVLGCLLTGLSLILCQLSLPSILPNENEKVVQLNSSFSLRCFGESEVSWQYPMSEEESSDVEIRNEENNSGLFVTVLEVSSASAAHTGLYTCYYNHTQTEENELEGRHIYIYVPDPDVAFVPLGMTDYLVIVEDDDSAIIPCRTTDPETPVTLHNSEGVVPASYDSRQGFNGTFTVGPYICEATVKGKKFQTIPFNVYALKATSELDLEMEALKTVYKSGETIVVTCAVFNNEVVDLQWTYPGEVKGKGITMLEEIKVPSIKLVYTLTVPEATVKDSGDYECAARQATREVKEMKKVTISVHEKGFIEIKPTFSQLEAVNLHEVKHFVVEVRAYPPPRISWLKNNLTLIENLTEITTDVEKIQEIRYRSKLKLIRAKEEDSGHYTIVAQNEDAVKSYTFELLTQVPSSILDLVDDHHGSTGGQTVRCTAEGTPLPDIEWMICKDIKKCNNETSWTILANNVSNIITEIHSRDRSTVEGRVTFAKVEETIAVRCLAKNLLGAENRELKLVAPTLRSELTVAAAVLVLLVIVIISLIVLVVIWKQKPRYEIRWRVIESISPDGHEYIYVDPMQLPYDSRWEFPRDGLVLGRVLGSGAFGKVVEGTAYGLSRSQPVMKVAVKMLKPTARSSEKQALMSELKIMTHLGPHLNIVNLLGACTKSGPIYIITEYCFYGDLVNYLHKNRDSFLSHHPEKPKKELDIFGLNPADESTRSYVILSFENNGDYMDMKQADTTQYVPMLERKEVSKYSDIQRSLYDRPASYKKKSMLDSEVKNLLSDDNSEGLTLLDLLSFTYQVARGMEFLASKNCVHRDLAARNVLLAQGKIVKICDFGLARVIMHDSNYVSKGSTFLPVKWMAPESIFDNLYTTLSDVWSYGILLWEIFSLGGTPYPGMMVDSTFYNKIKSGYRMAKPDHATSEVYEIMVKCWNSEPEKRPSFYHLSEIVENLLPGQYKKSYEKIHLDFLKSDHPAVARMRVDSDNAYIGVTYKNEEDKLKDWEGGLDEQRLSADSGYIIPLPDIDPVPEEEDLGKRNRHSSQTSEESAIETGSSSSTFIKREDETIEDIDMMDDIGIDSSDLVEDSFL
# [13] = target: Rho-associated protein kinase 2 (Homo sapiens) (UniProt O75116); assay: Inhibition of human ROCK2 (11 to 552 residues) at 1 uM using KEAKEKRQEQIAKRRRLSSLRASTSKSGGSQK as substrate measured after 40 mins in presence of [gamma33P]ATP by scintillation counting method relative to control
# Chain of Rho-associated protein kinase 2 (Homo sapiens) (O75116 whole entry, looked up, the tested form may be a part): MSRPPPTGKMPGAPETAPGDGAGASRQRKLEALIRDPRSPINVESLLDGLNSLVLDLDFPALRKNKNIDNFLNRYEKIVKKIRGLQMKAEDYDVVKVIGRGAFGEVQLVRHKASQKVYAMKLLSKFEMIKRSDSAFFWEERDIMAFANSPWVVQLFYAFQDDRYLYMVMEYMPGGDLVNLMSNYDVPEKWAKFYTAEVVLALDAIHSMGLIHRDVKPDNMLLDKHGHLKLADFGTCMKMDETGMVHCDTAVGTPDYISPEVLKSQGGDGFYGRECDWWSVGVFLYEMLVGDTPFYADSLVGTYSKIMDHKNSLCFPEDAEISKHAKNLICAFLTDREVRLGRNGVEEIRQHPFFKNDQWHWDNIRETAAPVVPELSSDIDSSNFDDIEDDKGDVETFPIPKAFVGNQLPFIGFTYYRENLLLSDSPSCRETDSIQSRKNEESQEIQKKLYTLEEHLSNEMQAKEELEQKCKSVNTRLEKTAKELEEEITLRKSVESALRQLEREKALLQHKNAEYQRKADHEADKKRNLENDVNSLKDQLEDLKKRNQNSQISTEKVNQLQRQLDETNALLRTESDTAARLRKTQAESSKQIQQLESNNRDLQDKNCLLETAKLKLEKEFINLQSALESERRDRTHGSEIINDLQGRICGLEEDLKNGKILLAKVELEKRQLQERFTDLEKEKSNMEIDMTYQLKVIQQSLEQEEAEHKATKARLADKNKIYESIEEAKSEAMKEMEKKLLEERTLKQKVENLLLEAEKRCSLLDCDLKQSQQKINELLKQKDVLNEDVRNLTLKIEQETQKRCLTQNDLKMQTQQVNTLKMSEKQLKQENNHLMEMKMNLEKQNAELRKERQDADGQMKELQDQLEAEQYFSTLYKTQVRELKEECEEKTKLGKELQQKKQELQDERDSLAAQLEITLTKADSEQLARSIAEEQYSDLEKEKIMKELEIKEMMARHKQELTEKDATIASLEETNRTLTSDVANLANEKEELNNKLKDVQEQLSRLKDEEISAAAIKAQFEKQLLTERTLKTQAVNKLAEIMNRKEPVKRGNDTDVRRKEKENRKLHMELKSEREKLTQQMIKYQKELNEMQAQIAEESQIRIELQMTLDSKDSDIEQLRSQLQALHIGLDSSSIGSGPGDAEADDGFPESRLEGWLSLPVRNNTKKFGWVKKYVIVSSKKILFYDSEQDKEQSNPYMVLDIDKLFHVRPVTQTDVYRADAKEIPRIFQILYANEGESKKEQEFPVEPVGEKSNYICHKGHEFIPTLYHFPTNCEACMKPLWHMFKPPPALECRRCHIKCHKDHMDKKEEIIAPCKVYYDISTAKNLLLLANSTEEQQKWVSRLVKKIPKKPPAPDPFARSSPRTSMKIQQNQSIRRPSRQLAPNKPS
# How it was run: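 Percent inhibition at 1 µM was measured by the contract KinaseProfiler service (Eurofins) on the human kinase. Values are the mean of two independent experiments.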
# [14] = target: Mitogen-activated protein kinase kinase kinase kinase 2 (Homo sapiens) (UniProt Q12851); assay: Inhibition of recombinant human GCK (1 to 473 residues) at 1 uM using myelin basic protein as substrate measured after 40 mins in presence of [gamma33P]ATP by scintillation counting method relative to control
# [15] = target: Mitogen-activated protein kinase kinase kinase kinase 1 (Homo sapiens) (UniProt Q92918); assay: Inhibition of recombinant human HPK1 (1 to 346 residues) at 1 uM using myelin basic protein as substrate measured after 40 mins in presence of [gamma33P]ATP by scintillation counting method relative to control
# [16] = target: Tyrosine-protein kinase JAK1 (Homo sapiens) (UniProt P23458); assay: Inhibition of recombinant human JAK1 (866 to end residues) at 1 uM using GEEPLYWSFPAKKK as substrate measured after 40 mins in presence of [gamma33P]ATP by scintillation counting method relative to control
# Chain of Tyrosine-protein kinase JAK1 (Homo sapiens) (P23458 whole entry): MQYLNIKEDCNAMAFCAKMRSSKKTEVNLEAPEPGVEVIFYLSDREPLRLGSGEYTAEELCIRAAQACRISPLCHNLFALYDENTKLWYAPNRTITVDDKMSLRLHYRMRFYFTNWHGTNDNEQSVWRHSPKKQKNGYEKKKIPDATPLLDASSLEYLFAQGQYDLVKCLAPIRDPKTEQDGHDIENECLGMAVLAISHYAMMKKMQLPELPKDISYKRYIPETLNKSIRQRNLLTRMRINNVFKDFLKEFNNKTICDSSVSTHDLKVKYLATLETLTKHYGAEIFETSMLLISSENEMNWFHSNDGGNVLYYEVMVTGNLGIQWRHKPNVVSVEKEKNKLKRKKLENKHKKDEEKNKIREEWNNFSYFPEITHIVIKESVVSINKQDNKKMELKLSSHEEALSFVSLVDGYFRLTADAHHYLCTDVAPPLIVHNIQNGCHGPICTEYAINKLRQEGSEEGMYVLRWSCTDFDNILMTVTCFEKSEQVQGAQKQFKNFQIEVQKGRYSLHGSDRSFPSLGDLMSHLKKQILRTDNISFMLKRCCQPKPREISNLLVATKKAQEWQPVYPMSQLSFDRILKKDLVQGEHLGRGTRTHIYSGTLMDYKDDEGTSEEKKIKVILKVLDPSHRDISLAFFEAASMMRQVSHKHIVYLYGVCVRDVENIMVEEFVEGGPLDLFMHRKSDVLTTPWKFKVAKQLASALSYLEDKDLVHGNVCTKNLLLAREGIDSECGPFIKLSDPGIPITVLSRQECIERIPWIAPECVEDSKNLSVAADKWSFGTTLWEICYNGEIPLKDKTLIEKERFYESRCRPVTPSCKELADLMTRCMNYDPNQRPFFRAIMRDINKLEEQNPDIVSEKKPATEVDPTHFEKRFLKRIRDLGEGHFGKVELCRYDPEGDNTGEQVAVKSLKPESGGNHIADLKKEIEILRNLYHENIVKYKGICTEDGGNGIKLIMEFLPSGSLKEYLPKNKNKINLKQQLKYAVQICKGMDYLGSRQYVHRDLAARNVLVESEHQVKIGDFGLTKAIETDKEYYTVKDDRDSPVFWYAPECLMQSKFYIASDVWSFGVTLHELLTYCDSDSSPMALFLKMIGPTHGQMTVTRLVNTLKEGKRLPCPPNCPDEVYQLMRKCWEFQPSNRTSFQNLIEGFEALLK
# [17] = target: Tyrosine-protein kinase Srms (Homo sapiens) (UniProt Q9H3Y6); assay: Inhibition of human SRMS at 1 uM by radiometric method relative to control; how it was run: as §1
# [18] = target: Serine/threonine-protein kinase 25 (Homo sapiens) (UniProt O00506); assay: Inhibition of human STK25 (1 to 308 residues) at 1 uM using RLGRDKYKTLRQIRQ as substrate measured after 40 mins in presence of [gamma33P]ATP by scintillation counting method relative to control; how it was run: as §1
# [19] = target: LIM domain kinase 2 (Homo sapiens) (UniProt P53671); assay: Inhibition of recombinant human LIMK2 at 1 uM by radiometric method relative to control
# [20] = target: PI3K p110 beta/p85 alpha (Homo sapiens) (UniProt P27986+P42338); assay: Inhibition of recombinant full-length human PI3K p110beta/p85alpha at 1 uM using phosphatidylinositol-4, 5-bisphosphate as substrate measured after 40 mins by fluorescence assay relative to control; type: protein-complex assay
# [21] = target: Phosphatidylinositol 4-phosphate 3-kinase C2 domain-containing subunit alpha (Homo sapiens) (UniProt O00443); assay: Inhibition of recombinant human PI3KC2alpha (299 to end residues) at 1 uM using phosphatidylinositol as substrate measured after 40 mins by HTRF assay relative to control
# [22] = target: Interleukin-1 receptor-associated kinase 1 (Homo sapiens) (UniProt P51617); details: 1 uM
structure (smiles),measurement,setting,value
CN(C)C(=O)c1cc2cnc(Nc3ccc(NC(=O)CCCCCCCN=C=S)cc3)nc2n1C1CCCC1,inhibition,[1],98%
same,inhibition,A549 [2],Dose-dependent effect
same,Activity,A549 [3],6.11%
same,Activity,NCI-H1299 [4],1.11%
same,Activity,A549 [5],Active
same,Activity,A549 [6],Active
same,Activity,NCI-H1299 [7],Active
same,inhibition,[8],74%
same,inhibition,[9],82%
same,inhibition,[10],-9%
same,inhibition,[11],20%
same,inhibition,[12],44%
same,inhibition,[13],5%
same,inhibition,[14],81%
same,inhibition,[15],85%
same,inhibition,[16],77%
same,inhibition,[17],34%
same,inhibition,[18],-2%
same,inhibition,[19],13%
same,inhibition,[20],5%
same,inhibition,[21],-3%
same,inhibition,[22],98%
